Compound activity: PubChem, several laboratories
MPTP block: mitochondrial permeability transition pore inhibitors, primary screen, biochemical, isolated mouse mitochondria, absorbance; inhibition, % at 10 µM; Ca2+ swelling absorbance, 30 min; AID 602449, 2012; 1.4% of 360,000 active;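 active = inhibition of 50% or more, scaled per plate between neutral and stimulator controls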
rCAG RNA binder: binders of r(CAG) RNA repeats, primary screen, biochemical, fluorescence; r(CAG) RNA repeat, TO-PRO-1 dye displacement fluorescence; inhibition, % at 3 µM; 1.3% of 370,000 active;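 active = inhibition above the plate cutoff, the mean of all test compounds on that plate plus 3 SD, cut at about 35% in these data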;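 note: higher means more dye released from RNA so lower well fluorescence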
B2AR ag: beta2AR agonists driving receptor internalization, primary screen, cell-based, FAP fluorogen, flow cytometry. AID 504454, 2011. Am2.2-beta2AR cells. response, % (concentration not given with the values). 0.43% of 340,000 active. Beta-2 adrenergic receptor (Homo sapiens), P07550;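 active = response above a set limit, near 3 SD of response in nonfluorescent compounds, cut at about 42% in these data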
Target sequence (P07550 whole entry, looked up): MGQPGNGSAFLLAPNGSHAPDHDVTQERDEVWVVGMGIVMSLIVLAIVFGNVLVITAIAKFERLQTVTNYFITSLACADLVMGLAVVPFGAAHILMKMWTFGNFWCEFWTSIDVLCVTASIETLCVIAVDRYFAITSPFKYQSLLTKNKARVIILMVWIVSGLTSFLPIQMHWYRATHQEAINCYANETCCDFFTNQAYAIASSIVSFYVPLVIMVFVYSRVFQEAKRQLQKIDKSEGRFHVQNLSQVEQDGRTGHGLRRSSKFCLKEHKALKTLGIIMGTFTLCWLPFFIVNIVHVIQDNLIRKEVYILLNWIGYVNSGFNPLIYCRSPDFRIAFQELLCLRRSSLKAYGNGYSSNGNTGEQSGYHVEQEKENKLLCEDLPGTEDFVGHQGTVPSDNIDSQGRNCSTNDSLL
V-ATPase pH: regulators of yeast V-ATPase proton pumping, primary screen, pHLuorin cytosolic pH fluorescence; S. cerevisiae; response, % at 10 µM; 0.37% of 350,000 active; AID 504577, 2011; in the data active = response mostly above about 7.3%, no sharp cut-off; inactive = mostly below about 5.4%; note: actives read high
Granule exo inh: LAMP-1 surface exposure blockers, TALL-104 cells – cell-based, flow cytometry, MLPCN library, primary screen. TALL-104 LAMP-1 surface exposure; cells stimulated with thapsigargin and PMA. AID 651702, 2012. 0.66% of 360,000 active. inhibition, % at 10 µM;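 active = inhibition above about 55%, limit read from the data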
T cell modulator: modulators of CD8 T cell-vesicle binding, primary screen, mouse 2C CD8+ T cells, flow cytometry; 2C CD8+ T cell-vesicle binding; stronger effect = lower value; response (vesicle binding), % at 7 µM; 0.068% of 330,000 active; AID 2052, 2009;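 active = response, share of CD8 T cells binding vesicles, and their 90th percentile fluorescence all below set limits, cut at about 80% in these data, passing the limit was not always enough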;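 note: values below 100% mean blocked vesicle binding to the CD8+ T cells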
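Also added: QL9-peptide-loaded Drosophila micro-vesicles bearing Ld, ICAM-1 and B7-1; Test system: purified 2C TCR transgenic mouse naive CD8+ T cells; Measured by: cytometric PE anti-B7-1 and Alexa647 anti-CD8 signals after 1% paraformaldehyde fixation; Timing: binding step 1.5 h, 37 °C, antibody labelling 20 min, ice.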
Rh123 counter: fluorescence retest of MPTP screen hits in isolated mitochondria, single concentration; shares compounds with MPTP block; membrane potential, Rhodamine 123 fluorescence; inhibition, % at 10 µM; 78% of 5,000 active; in the data active = inhibition above about 22%
MPTP abs DR: mitochondrial permeability transition pore inhibitors, dose response, biochemical, absorbance, uHTS hits | isolated mitochondria swelling | 58% of 780 active | AID 651561, 2012 | IC50, µM | shares compounds with MPTP block; in the data active = IC50 below about 20 µM
MPTP counter DR: fluorescent counter-screen in isolated mitochondria, dose response, counter-screen for MPTP inhibitor project, biochemical, fluorescence, uHTS hits | shares compounds with MPTP block | isolated mitochondria counterscreen, fluorescence read-out | IC50, µM | 49% of 780 active | AID 651564, 2012; in the data active = IC50 below about 80 µM
rCAG bind conf: small molecules binding CAG repeat RNA – biochemical, fluorescence, confirmation; shares compounds with rCAG RNA binder; inhibition, % at 3 µM; r(CAG) RNA repeat, TO-PRO-1 dye displacement fluorescence; 70% of 4,300 active;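 active = inhibition above a per-plate cutoff, the mean inhibition of sample wells plus 3 SD, cut at about 35% in these data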;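 note: loss of TO-PRO-1 fluorescence as compound displaces dye from 1x1 AA loop RNA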
dCAG dye counter: displacement of TO-PRO-1 from CAG DNA duplex, counter-screen for rCAG RNA repeat binder project, biochemical, fluorescence, TO-PRO-1 dye, d(CAG) DNA oligo; d(CAG) DNA oligo TO-PRO-1 dye displacement; inhibition, % at 3 µM; 94% of 4,300 active; AID 652068, 2013; shares compounds with rCAG RNA binder;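 active = inhibition above its plate's cutoff, the mean test-well inhibition plus 3 SD, cut at about 4.8% in these data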;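 note: hits displace the dye from DNA and so lower well fluorescence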
dCAG dye DR: inhibitors of DNA CAG/GTC TO-PRO-1 complex, dose response, counter-screen for rCAG RNA repeat binder project, biochemical, fluorescence, TO-PRO-1 dye; shares compounds with rCAG RNA binder; DNA CAG/GTC duplex TO-PRO-1 dye displacement fluorescence; IC50, µM; 20% of 250 active; in the data active = IC50 below about 10 µM
Hits are given with their value; - = inactive; . = no result given. Only some compounds are listed: those with a hit (about 3.8% of all), similar ones and a draw of the others.

SMILES | MPTP block | rCAG RNA binder | B2AR ag | V-ATPase pH | Granule exo inh | T cell modulator | Rh123 counter | rCAG bind conf | dCAG dye counter | others
Nn1c(SCc2cn3cc(Cl)ccc3n2)nnc1-c1ccncc1 | - | - | - | - | - | - | . | . | .
N#CC(C#N)=NNc1ccc(S(=O)(=O)N2CCCCC2)cc1 | 89.1 | 45.5 | - | - | - | - | 91.5 | 41.2 | 15.3
CC(/C=C1\SC(=S)N(NC(=O)c2ccc(C)cc2)C1=O)=C\c1ccccc1 | - | . | - | - | - | - | . | . | .
N#CC(C#N)=C(Nc1ccc(F)cc1)SCc1cccc(Br)c1 | 91 | 47 | - | - | - | - | 89 | 51 | 16 | dCAG dye DR=-
CCCCCCCCN1C(=O)[C@@H](CC(=O)N2CCN(C(=O)C3CC3)CC2)C[C@@]2(C(=O)OC)C1=C[C@H](C(C)(C)C)O[C@@H]2C | . | - | . | . | . | . | . | . | .
O=C1NC(=S)/C(=C\c2ccc(-c3ccccc3Cl)o2)S1 | 91 | 80 | - | - | - | - | 37 | 67 | 34
COc1ccc(CCNCc2ccccc2N2CCCC2)cc1 | - | - | - | - | - | - | . | . | .
CCc1ccc(CCNC(=O)OC2CC3CC2[C@H]2CCCCN2[C@H]3C)cc1 (some centres not stated) | . | - | . | . | . | . | . | . | .
CCCNC(=S)Nc1ccc(Br)cc1 | - | - | - | - | - | - | . | . | .
OC(c1ccccc1)(c1ccccc1)C1CCN(CCCOc2ccc(OC(F)(F)F)cc2)CC1 | . | - | . | . | . | . | . | . | .
O=C(Nc1nc(-c2ccccc2)cs1)c1ccccc1NS(=O)(=O)c1ccc(F)cc1 | 93 | 89 | - | - | - | - | 35 | 89 | 70
O=C(Nc1ccc([N+](=O)[O-])cc1)Nc1nc(-c2ccc(Cl)s2)cs1 | 91 | 51 | - | - | - | - | 87 | 68 | 48
Clc1ccc(-n2c(Cc3cccs3)nnc2SC/C=C/c2ccccc2)cc1 | . | - | . | . | . | . | . | . | .
CN(Cc1ccc(F)cc1)S(=O)(=O)c1nnc(NC(=O)c2ccccc2Br)s1 | 60 | 68 | - | - | - | - | 71 | 48 | 14
COC(=O)[C@H](CC(C)C)N(CCc1cn(Cc2ccccc2)nn1)S(=O)(=O)c1ccccc1Br | . | - | . | . | . | . | . | . | .
N#C/C(=C\c1ccncc1)C(=O)Nc1ccc(C(=O)O)cc1 | - | - | - | - | - | - | . | . | .
CC(/C=C1\SC(=S)N(NS(=O)(=O)c2ccc(C)cc2)C1=O)=C\c1ccccc1 | 54 | 62 | - | - | - | - | 41 | 87 | 60
C[C@H](O)[C@@H]1CN2CCc3ccc(-c4ccc5c(c4)OCO5)cc3[C@@H]2C[C@@H]1N(C)C(=O)c1cccc(Cl)c1 | . | - | . | . | . | . | . | . | .
Oc1c(Cl)cc(Cl)cc1/C=C/c1ccc2cccc(O)c2n1 | 97.5 | 40.7 | - | - | - | - | 74.1 | 56.1 | 21.1
CN(CCCOC(=O)c1cc2ccccc2o1)C1CN(Cc2cn(Cc3ccc([N+](=O)[O-])cc3)nn2)S(=O)(=O)C1 (configuration not stated) | . | - | . | . | . | . | . | . | .
Nc1c(C=C2C=CC(=O)C=C2)c(=O)nc2snc(SCc3ccccc3)n12 | 65.9 | 51.7 | - | - | - | - | 59.3 | 49.7 | 16.4
CCCCCC[C@H](CC)CN(C(=O)Oc1ccccc1)c1ccccc1 | . | - | . | . | . | . | . | . | .
CCN(C[C@H]1[C@@H](c2ccc(C3=CCCC3)cc2)[C@H](CO)N1Cc1ccccn1)S(=O)(=O)c1ccccc1[N+](=O)[O-] | . | - | . | . | . | . | . | . | .
Cc1nc2c(C(=O)NCCC(C)C)c[nH]n2c(=O)c1Cc1ccccc1F | 78.4 | 68.8 | - | - | - | - | 58.8 | 76.2 | 41.9
CC1=NN(c2nc(-c3ccc(Cl)cc3)cs2)C(=O)C1 | 60 | 58 | - | - | - | - | - | 73 | 39 | MPTP abs DR=13;MPTP counter DR=<2.5
SMILES | MPTP block | rCAG RNA binder | B2AR ag | V-ATPase pH | Granule exo inh | T cell modulator | Rh123 counter | rCAG bind conf | dCAG dye counter | others
COC(=O)c1ccsc1NS(C)(=O)=O | . | - | . | . | . | . | . | . | .
Cc1cccc(NC(=S)NNC(=O)COc2ccc(Cl)cc2Cl)c1 | 55 | 45 | - | - | - | - | 52 | - | 10
Cc1ccc(O)c(N=Cc2cc(Cc3ccccc3)cc([N+](=O)[O-])c2O)c1 | 64 | 46 | - | - | - | . | 55 | - | 16
COc1ccc(/C=C2/SC(=S)N(c3ccc(S(=O)(=O)Nc4nccs4)cc3)C2=O)cc1 | 89.2 | 73.4 | - | - | - | - | 64.3 | 77.5 | 44.3
Cc1ccc(NC(=O)CN(C)C(=O)Cn2nnc(-c3ccccc3C)n2)cc1 | - | - | - | - | - | - | . | . | .
CN1c2ccccc2C(O)=C(C(=S)Nc2ccc(F)c(Cl)c2)S1(=O)=O | 89 | 82 | - | - | - | - | 72 | 72 | 32
CC1=NN(c2ccc(C)cc2)C(=O)/C1=C/c1ccc(-c2cc([N+](=O)[O-])ccc2O)o1 | 101.9 | 56.4 | - | - | - | . | 45.9 | 63.8 | 33.5
O=C(NNC(=S)Nc1cccc2ccccc12)c1cccc(Br)c1 | 68 | 66 | - | - | - | - | 87 | 72 | 36
Cc1ccc(S(=O)(=O)N/N=C2/CC(c3ccccc3)Oc3ccccc32)cc1[N+](=O)[O-] (configuration not stated) | 78.3 | 42.1 | - | - | - | - | 76.0 | 76.3 | 36.5
CCC(=O)Nc1cc(-c2nn(C)c(=O)c3ccccc23)ccc1OC | - | - | - | - | - | - | . | . | .
CCCC[C@H]1C2CC(OC(=O)NCCCc3ccccc3)C(C2)[C@H]2CCCCN21 (some centres not stated) | . | - | . | . | . | . | . | . | .
